PfGluPho inh – PfG6PD (Plasmodium falciparum) enzyme inhibition. inhibition, % at 20 µM. 350,000 compounds, 0.78% hits. PfGluPho enzyme, NADPH resazurin-diaphorase fluorescence. AID 504690;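 active = inhibition reaching at least a set limit at 20 µM in the primary screen, cut at about 59% in these data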;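 note: 0% = DMSO wells with substrate and 100% = DMSO wells lacking glucose-6-phosphate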
Neddylation inh – blocks human cullin neddylation; P61081+Q13564; TR-FRET cullin neddylation, biochemical; inhibition, % at 25 µM; 360,000 compounds, 0.58% hits; in the data active = inhibition above about 36%
Target sequence (P61081 whole entry, looked up): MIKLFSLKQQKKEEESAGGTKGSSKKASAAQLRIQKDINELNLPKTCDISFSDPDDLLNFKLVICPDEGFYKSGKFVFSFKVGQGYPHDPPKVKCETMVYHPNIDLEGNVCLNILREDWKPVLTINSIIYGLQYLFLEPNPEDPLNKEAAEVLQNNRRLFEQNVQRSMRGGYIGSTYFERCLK
Target sequence (Q13564 whole entry, looked up): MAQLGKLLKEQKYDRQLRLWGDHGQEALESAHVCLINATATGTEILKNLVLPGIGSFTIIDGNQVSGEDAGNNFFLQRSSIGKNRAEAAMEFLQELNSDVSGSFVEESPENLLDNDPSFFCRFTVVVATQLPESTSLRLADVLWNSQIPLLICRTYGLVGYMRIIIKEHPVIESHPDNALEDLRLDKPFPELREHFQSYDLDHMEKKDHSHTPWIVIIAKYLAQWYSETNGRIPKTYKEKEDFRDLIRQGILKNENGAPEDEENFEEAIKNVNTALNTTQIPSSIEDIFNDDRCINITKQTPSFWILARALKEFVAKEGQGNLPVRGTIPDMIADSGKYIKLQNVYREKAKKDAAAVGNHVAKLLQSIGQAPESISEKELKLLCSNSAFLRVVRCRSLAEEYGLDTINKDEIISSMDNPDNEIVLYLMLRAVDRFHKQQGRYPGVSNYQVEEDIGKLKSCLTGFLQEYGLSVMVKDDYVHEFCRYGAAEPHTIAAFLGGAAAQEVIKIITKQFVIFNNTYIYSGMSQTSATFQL
PfM18AAP inh-1 – blocks P. falciparum M18 aspartyl aminopeptidase. recombinant PfM18AAP, H-Glu-NHMec fluorogenic cleavage. inhibition, % at 7.35 µM. 290,000 compounds, 1.2% hits. AID 1822;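 active = inhibition above the campaign mean inhibition over all tested compounds plus 3 SD, cut at about 28% in these data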;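 note: 0% = plate median of test compound wells and 100% = 2 mM ZnCl2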
HKDC1 inh – inhibitors of human hexokinase HKDC1; recombinant HKDC1, G6PDH/diaphorase resazurin coupled fluorescence; inhibition, % at 20 µM; 340,000 compounds, 0.16% hits;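 active = inhibition above about 35% when tested at 20 µM, limit read from the data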;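 note: plate controls were DMSO wells with enzyme for no effect and DMSO wells lacking enzyme for full effect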
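Test system: recombinant HKDC1 (HK5) hexokinase enzyme, produced in-house; Amount: enzyme 5 µg/mL final; Buffer or medium: Tris pH 8.0 buffer with MgCl2, Tween-20, BSA, BME; Reagent: glucose and ATP substrates; Doses: 20 µM test compound, 1% DMSO; Incubation: 90 min reaction incubation at room temperature, dark; Detection: resorufin fluorescence at 613 nm.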
PfM18AAP inh-2 – PfM18AAP inhibition, confirmation; recombinant PfM18AAP, H-Glu-NHMec fluorogenic cleavage; inhibition, % at 7.35 µM; 2,400 compounds, 28% hits; shares compounds with PfM18AAP inh-1;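 active = mean inhibition over replicate wells above the hit cutoff set for the earlier primary screen, cut at about 29% in these data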;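 note: 0% = median of test compound wells and 100% = 2 mM ZnCl2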
CTSL1 confirm – counter-screen for PFM18AAP inhibitors: confirmation of human cathepsin L inhibitors | 2,400 tested, under 10 active | purified cathepsin L1, Z-Leu-Arg-MCA fluorescence | inhibition, % at 5.96 µM | shares compounds with PfM18AAP inh-1;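 active = average inhibition across replicates above the hit cutoff set in the earlier primary screen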;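 note: 0% = median of test compound wells and 100% = Z-Phe-Ala-diazomethylketone 1 µM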
* marks the source's active call; other numbers are inactive results. Rows were chosen to be rich in hits. Some 2.2% of all compounds tested hit in one or more screens of this group.

CCc1nc2nc(C)c(NS(=O)(=O)c3ccc(C4CCCCC4)cc3)c(=O)n2[nH]1 was read as PfGluPho inh -35, Neddylation inh 2, PfM18AAP inh-1 4 and HKDC1 inh 14.
For O=C(Cn1cncn1)c1ccc(Cl)cc1 the results were PfGluPho inh -13, Neddylation inh -1, PfM18AAP inh-1 59*, HKDC1 inh -3, PfM18AAP inh-2 36* and CTSL1 confirm 3.
For CCCOc1ccc(/C=c2\sc3ncnn3c2=O)cc1 the results were PfGluPho inh -5, Neddylation inh 2, PfM18AAP inh-1 73*, HKDC1 inh 2, PfM18AAP inh-2 39* and CTSL1 confirm 3.
`CCC(CC)c1nnc(NC(=O)c2ccc3c(c2)OCO3)s1` gave PfGluPho inh 55, Neddylation inh 10, PfM18AAP inh-1 36*, HKDC1 inh -4, PfM18AAP inh-2 -27 and CTSL1 confirm 1.
Screening CCOc1ccc(NC(=S)N(CCN2CCOCC2)Cc2cc3cc4c(cc3[nH]c2=O)OCCO4)cc1 returned PfGluPho inh 3, Neddylation inh 12, PfM18AAP inh-1 23 and HKDC1 inh -4.
Screening O=C(O)c1nn(Cc2ncc(-c3cccc(Cl)c3)o2)c(=O)c2ccccc12 returned PfGluPho inh -5, Neddylation inh -14, PfM18AAP inh-1 11 and HKDC1 inh 5.
CCN1C(=O)/C(=C2/SC(C)=C(C)N2CC)SC1=S was read as PfGluPho inh 8, Neddylation inh 15, PfM18AAP inh-1 38*, HKDC1 inh -5, PfM18AAP inh-2 -31 and CTSL1 confirm 0.
For F[B-](F)(F)c1cncc2ccccc12 the results were PfGluPho inh -16, Neddylation inh -5 and HKDC1 inh -3.
OCC(O)/C=N/Nc1nc2ccccc2s1 (stereo unspecified) was read as PfGluPho inh 6, Neddylation inh 12, PfM18AAP inh-1 33*, HKDC1 inh -8, PfM18AAP inh-2 3 and CTSL1 confirm -2.
Screening CCC1CCCCN1CCCNC(=O)c1c(O)nc2cc(C)ccn2c1=O (stereo unspecified) returned PfGluPho inh -5, Neddylation inh 30, PfM18AAP inh-1 19 and HKDC1 inh -1.
Screening COc1cc(/C=C2\SC(N)=NC2=O)cc(Cl)c1O returned PfGluPho inh 23, Neddylation inh -135, PfM18AAP inh-1 2 and HKDC1 inh 16.
`CNc1oc(/C=C/c2cccc(OC)c2)nc1C#N` gave PfGluPho inh 19, Neddylation inh 26, PfM18AAP inh-1 -9 and HKDC1 inh -4.
Screening Fc1cccc(NC(=S)NNc2c3ccccc3nc3ccccc23)c1 returned PfGluPho inh 11, Neddylation inh 4, PfM18AAP inh-1 2 and HKDC1 inh -1.
Screening O=C(CCc1ccccc1)OCC(=O)c1ccc([N+](=O)[O-])cc1 returned PfGluPho inh 41, Neddylation inh -17, PfM18AAP inh-1 46*, HKDC1 inh -9, PfM18AAP inh-2 -25 and CTSL1 confirm -5.
`O=C(NNS(=O)(=O)c1ccc(F)cc1)c1ccc2c(c1)OCO2` gave PfGluPho inh -17, Neddylation inh 5, PfM18AAP inh-1 50*, HKDC1 inh 3, PfM18AAP inh-2 11 and CTSL1 confirm 2.
Cc1cc(NO)nc(-c2ccc(Br)cc2)n1 was read as PfGluPho inh 5, Neddylation inh -10, PfM18AAP inh-1 56*, HKDC1 inh -5, PfM18AAP inh-2 32* and CTSL1 confirm 1.
O=C(CSc1ncn[nH]1)N1N=C(c2ccc(Cl)cc2)CC1c1ccco1 (stereo unspecified) was read as PfGluPho inh -12, Neddylation inh -4, PfM18AAP inh-1 42*, HKDC1 inh -9, PfM18AAP inh-2 -7 and CTSL1 confirm -1.
Screening CC(C)C(=O)Nc1sc2c(c1C#N)CCCCC2 returned PfGluPho inh 15, Neddylation inh 10, PfM18AAP inh-1 38*, HKDC1 inh 3, PfM18AAP inh-2 -1 and CTSL1 confirm -1.
`CC(C)CN(C(=O)C1CCC1)c1c(N)n(Cc2ccccc2)c(=O)[nH]c1=O` gave PfGluPho inh -10, Neddylation inh 10 and HKDC1 inh -6.
`Cc1ccc(-c2nc3ccc(Br)cn3c2Cc2ccsc2)cc1` gave Neddylation inh -29.
`Cn1c(=O)[nH]c(=O)c2c1nc(N1CCCCC1)n2CC(O)COc1ccc([N+](=O)[O-])cc1` (stereo unspecified) gave PfGluPho inh -14, Neddylation inh -18, PfM18AAP inh-1 -12 and HKDC1 inh -2.
